Rows were chosen to be rich in hits. Some 6.6% of all compounds tested hit in one or more screens of this group.
Jurkat viability – cytotoxicity toward Jurkat cells; Jurkat E6.1 viability, ATP luminescence, 48 h; actives 1.2% (n = 56,000); AID 463; inhibition, % at 4 µM;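 active = inhibition above the mean inhibition of all tested compounds plus 3 SD, cut at about 28% in these data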
HUVEC inhibit – inhibitors of human endothelial cell proliferation; HUVEC proliferation, CellTiter-Glo luminescence, 72 h; active compounds read low; viability, % at 10 µM (by protocol); actives 1.1% (n = 86,000); AID 648;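 active = viability at or below 30%; inactive = viability above 30%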
Fibroblast inh – blocks proliferation of human lung fibroblasts. LL 47 human lung fibroblast viability, ATP luminescence; active compounds read low. viability, % at 10 µM. actives 1.1% (n = 85,000). AID 719;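 active = viability at or below 50% in the single dose screen; inactive = viability above 50%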;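 note: compound exposure lasted 72 h before the ATP readout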
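Material: Human LL 47 lung fibroblast cells | Input: 1,150 cells/well | Buffer or medium: IMEM plus 15% FBS | Compound dosing: 0.1% DMSO in all compound wells | Times: Overnight cell rest, 72 h compound treatment at 37 °C | Signal: CellTiter-Glo luminescence measuring cellular ATP | Measure: % viability versus median cells-only luminescence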
H69AR growth 86K – growth inhibitors of human H69AR lung tumor cells; H69AR lung tumor viability, ATP luminescence, 72 h; active compounds read low; viability, % at 10 µM; actives 6% (n = 85,000);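 active = viability at or below 40%; inactive = viability above 40%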;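 note: multidrug resistant small cell line overexpressing MRP-1 efflux transporter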
Hits are given with their value; n = inactive; x = not tested or not shown.

SMILES	Jurkat viability	HUVEC inhibit	Fibroblast inh	H69AR growth 86K
CC(C)C(=O)N(c1cc2sc(=O)oc2c2ccccc12)S(=O)(=O)c1cccs1	x	n	n	21.7
COc1cc2c(cc1OC)C(c1ccc3c(c1)OCO3)C1=C(CC(C)(C)CC1=O)N2 (centres undefined)	n	n	n	n
O=C1c2ccccc2OC2(C=Cc3ccccc3O2)N1Cc1ccccc1 (centres undefined)	x	n	n	12
COc1cccc(-c2nc(NC(C)(C)C)c3ccccc3n2)c1O	x	n	n	32.5
Cc1cc2c3c(c1)C1(C(=O)N3C(C)(C)CC2C)C(C#N)=C(N)Oc2n[nH]c(C)c21 (centres undefined)	n	n	n	19.9
Cc1cc(S(=O)(=O)N2CCN(Cc3ccc4c(c3)OCO4)CC2)cc(C)c1N1CCCC1=O	n	20	n	n
COC(=O)c1c(F)c(F)c(NCCO)c(F)c1F	n	n	n	n
C=C(C)COc1ccc(-c2[nH]ncc2Oc2ccccc2OC)c(O)c1	n	n	n	1.5
CC1(C)N=C(SCC(=O)Nc2ccc(Cl)cc2)C(c2ccccc2)=N1	x	n	n	n
CCn1nnnc1NCc1cccn1C	n	n	n	n
O=c1[nH]c(=O)n(Cc2ccco2)c2c1C(C(F)(F)F)(C(F)(F)F)N=C(C1CCCCC1)N2	n	n	n	n
Cc1ccccc1NC(=O)c1nc[nH]c1C(=O)NCc1ccccc1	n	n	n	n
Cc1c(C)n(C(=O)CN2CCC(C)CC2)c2ccccc12	x	n	n	n
CCc1ccc2[nH]c(=O)c(CN(CCCN3CCOCC3)C(=O)Nc3ccc(F)cc3)cc2c1	n	n	n	34
O=C(Cn1cnc([N+](=O)[O-])c1)Nc1cc(Oc2ccc(Cl)cc2Cl)cc([N+](=O)[O-])c1	x	n	n	9.9
O=C(c1ccco1)N1c2ccccc2Sc2ccccc21	n	x	x	x
CCOc1ccc(-c2[nH]ncc2Oc2ccccc2OC)c(O)c1	n	n	n	n
COc1ccccc1Nc1ncnc2ccccc12	n	n	n	n
CC(C)COC(=O)C1[C@H]2C(=O)N(Cc3cccs3)C[C@]23C=C[C@H]1O3 (some centres undefined)	n	n	n	n
O=S(=O)(CCN1CCN(C(c2ccccc2)c2ccccc2)CC1)C(F)(F)F	n	n	n	4.4
Cn1c(C(=O)Nc2ccc3c(c2)OCCO3)cc2c(=O)n(C)c3ccccc3c21	n	n	n	21
COCc1nnc(NS(=O)(=O)c2c(C)cc(C)cc2C)s1	x	n	n	n
COc1ccc(CC(=O)NCc2cn3ccsc3n2)cc1	n	n	n	1.0
CCOC(=O)CSC1=C(C#N)C(c2ccccc2OC)CC(=O)N1 (centres undefined)	n	n	n	24.9
Cn1cc(/C=N/n2cnc3scc(-c4ccc(Cl)cc4)c3c2=O)c2ccccc21	96	x	x	x
SMILES	Jurkat viability	HUVEC inhibit	Fibroblast inh	H69AR growth 86K
Cc1cc(-n2nc(C)cc2C)n2nc(C)c(-c3ccc(Cl)cc3)c2n1	x	n	46	n
COc1cccc2c1N1C(=O)c3c(C(=O)O)cccc3C1CC2(C)C (centres undefined)	n	n	n	n
O=C(c1ccc(S(=O)(=O)Nc2ccc(F)cc2)cc1)N1CCN(C(=O)c2ccco2)CC1	x	n	n	n
CCCc1n[nH]c2c1/C(=N\O)CCC2	x	n	n	n
CN1CCN(c2nc(-c3ccccc3)cc(C(F)(F)F)n2)CC1	x	n	n	n
CC(=O)N1CCN(c2ccc(NC(=O)c3ccc(C(C)(C)C)cc3)cc2)CC1	x	n	n	34
C=CS(=O)(=O)c1ccc(Oc2ccc(S(=O)(=O)C=C)cc2)cc1	100	x	x	x
COc1ccc(CN(C)c2ncnc(N)n2)cc1	x	n	n	n
Cc1ccccc1C(=O)NC1CCN(CC(=O)Nc2nccs2)CC1	n	n	n	16
COc1cc2cc(CN(C(=O)NC3CCCCC3)C3CCCC3)c(=O)[nH]c2cc1OC	n	n	n	n
Cc1cc(C)cc(OCC(=O)Nc2ccccc2C(=O)NCc2ccco2)c1	n	n	n	n
CCOC(=O)c1c(C)oc2c1c(C=NC1CCS(=O)(=O)C1)c(O)c1ccccc12 (centres undefined)	n	n	n	n
CCOc1ccc(NC(=O)C2CSC(c3ccncc3)=N2)cc1 (centres undefined)	n	n	n	n
CCCc1sc(N/N=C/c2ccccn2)nc1-c1ccc(Br)cc1	x	5.2	29.3	11.3
CCOc1ccc(C2/C(=C(\O)c3c(C)[nH]c(C(=O)OC)c3C)C(=O)C(=O)N2CCN(C)C)cc1 (centres undefined)	n	n	n	n
COc1ccc(C(=O)Nc2cccc(-c3nnc(-c4ccco4)o3)c2)cc1	x	n	n	24
COc1ccc(OCC(O)Cn2c(Nc3cccc(C)c3)nc3c2c(=O)n(C)c(=O)n3C)cc1 (centres undefined)	x	n	n	n
Cc1ccc(S(=O)(=O)N=S(CC2CC2(Cl)Cl)CC2CC2(Cl)Cl)cc1 (centres undefined)	x	n	n	n
COc1ccc(C(=O)Cc2ccc(OC)c(OC)c2)c(OC)c1	x	n	n	n
Cc1sc2nc(-c3cccs3)nc(N3CCCN(C)CC3)c2c1C	n	21	n	24
Cc1ccc(-c2ccc(CCC(=O)O)n2Cc2ccco2)cc1	x	n	n	n
COc1ccccc1CNC(=O)C1CCN(Cc2nc(-c3cccc(Cl)c3)oc2C)CC1	n	n	n	40
COc1ccc(C(=O)N(Cc2nc(-c3ccc(C)cc3)no2)C2CCCCC2)cc1OC	n	n	n	n
O=C(Oc1ccccc1-c1nnco1)c1ccc(Cl)cc1	x	n	34	n
CCCCOc1ccc(C2C3CN(C(=O)OCC)CC=C3C(C#N)=C(N)C2(C#N)C#N)cc1OC (centres undefined)	n	x	x	x
SMILES	Jurkat viability	HUVEC inhibit	Fibroblast inh	H69AR growth 86K
O=c1cc(CO)oc(C(Nc2ccccn2)c2ccccc2F)c1O (centres undefined)	n	n	n	n
CCn1c(O)c(/C=N/N=C/c2ccccc2)c2ccc(C3=NNC(=O)CC3)cc21	x	n	n	n
COc1cccc(C2CC(c3ccccc3OC)n3nc(N)nc3N2)c1 (centres undefined)	n	n	n	n
COc1ccc(NC(=O)Cn2nnc(-c3ccccc3NC(=O)c3ccco3)n2)cc1	n	21	48	4.3
COc1cc(C(Nc2ccccn2)c2ccc3ccc(C)nc3c2O)cc(OC)c1O (centres undefined)	71	14	38	0.3
COc1ccc(C(C(=O)OC(C)CN(C)C)c2ccccc2)cc1 (centres undefined)	n	x	x	x
O=c1cc(CO)oc(C(Nc2ccccn2)c2cccc(F)c2)c1O (centres undefined)	x	n	n	n
CCn1cc(Cl)c(C(=O)N2N=C3/C(=C/c4cccs4)CCCC3C2c2cccs2)n1 (centres undefined)	x	n	n	38
CC1=C(C)CS(=O)N(S(=O)(=O)c2ccc(Cl)cc2)C1 (centres undefined)	69	n	47	n
CC1CCC(NC(=O)CC(C)(C)Cc2nc3ccccc3c(=O)[nH]2)CC1 (centres undefined)	x	n	n	25
CCS(=O)(=O)Nc1ccc(C(=O)CC2(O)C(=O)Nc3ccccc32)cc1 (centres undefined)	n	n	n	n
CCOc1ccc(-c2cc(C(=O)N3CCN(c4ccccn4)CC3)c3ccccc3n2)cc1	n	n	n	18
Cc1cccc(NC(=O)C2c3ccccc3C(=O)N3CCc4ccccc4C23)n1 (centres undefined)	n	n	n	n
